Active and inactive are the calls of the source.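 How the source made its calls, unless noted: active means inhibition at or above 50% at 10 µM; inactive means inhibition below 50%.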

The text below walks through data of PubChem BioAssay.

Experiment [1] can be described thus: inhibitors of TNFa-induced NFkB p65 translocation, primary screen, imaging, HUVEC, MLSMR starter and 10KST1 sets (AID 438;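 active means inhibition above 20% together with a positive visual image hit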;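 further: compound added about 3h40 before a 20 min TNFalpha stimulation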;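 on inhibition: signal is the nuclear over cytoplasmic p65 intensity ratio per well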). Conditions: HUVEC TNFa-induced p65 nuclear translocation; cell count: measured here: nuclei count (cytotoxicity indicator), at 2.08 µM; inhibition: at 2 µM, stronger effect = higher value, 0% TNFa-plus-vehicle, 100% no-TNFa wells.
Experiment [2] in a line: inhibitors of mutant huntingtin aggregation, primary screen, imaging, exon1htt(103Q)mCFP cells, high-content imaging (AID 483;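 active means visual image review flags a hit and inhibition of aggregation exceeds 20%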;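 further: compound exposure lasted 3 days before fixation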;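 on nuclei count: percent of the per-plate median nuclei count of sample wells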). Conditions: exon1htt(103Q)mCFP cell line, aggregate imaging, at 2 µM; inhibition of aggregation: stronger effect = higher value; nuclei count: measured here: cell count, toxicity.
Experiment [3] is described as follows: inhibitors of E-selectin induction by TNFa, primary screen, imaging, HUVEC, immunofluorescence, MLSMR starter and 10KST1 sets (AID 487;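 active means visually confirmed hit in the image check and inhibition above 20%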;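 on inhibition: signal is fraction of cell area covered by stained E-selectin grains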;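 on nuclei count: 100% = median nuclei count of all wells on the same plate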). Conditions: HUVEC TNFalpha-induced E-selectin immunofluorescence imaging, at 2 µM; inhibition: stronger effect = higher value; nuclei count: measured here: cell number, toxicity.
Experiment [4] addresses Voltage-gated potassium channel subunit beta-2 (Rattus norvegicus) (UniProt P62483). As to the kind of experiment: KvBeta enzyme negative modulators, primary screen, biochemical, NADPH fluorescence (AID 622;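 active means fluorescence slope higher than the sample average by over 3 SD, cut at about -0.22 in these data, passing the limit was not always enough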;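 further: slope of raw intensity against log time taken from 70 to 1610 s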). Conditions: recombinant KvBeta, 4-cyanobenzaldehyde reduction, at 10 µM, stronger effect = higher value.
Experiment [5] shares this target. As to the kind of experiment: KvBeta positive modulators, primary screen, biochemical, NADPH fluorescence (AID 623;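 active means NADPH fluorescence slope more negative than the mean of all samples by about 3 SD, 99.7% confidence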;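 further: fluorescence intensity change per second fitted from 20 to 320 s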). Conditions: Recombinant KvBeta, NADPH fluorescence decrease slope, 10 min; at 10 µM; stronger effect = lower value.
The target of experiment [6] is Alpha-2C adrenergic receptor (Homo sapiens) (UniProt P18825). As to the kind of experiment: modulators of alpha2C/GIRK thallium flux, primary screen, cell-based, HEK293 alpha2C/GIRK1/2 (AID 624;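 active means fluorescence slope after compound addition differing from the mean of all screened samples at 99.7% confidence, in either direction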;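 further: slope of fluorescence ratio to pre-addition baseline per second over 15 to 24 s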). Conditions: thallium flux BTC fluorescence, at 10 µM, actives lie on both sides.
The nature of experiment [7]: inhibitors of larval lipid processing in zebrafish, primary screen, whole organism, PED6 fluorescence, gall bladder and intestine (AID 686;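 active means a full or partial loss of lipid-probe fluorescence in the fish gall bladder, intestine or both, judged by eye; inactive means no fluorescence loss, or compound toxic to the fish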;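 further: larvae 5 to 7 days old with five fish per well; signal comes from phospholipase A2 cleavage of quenched PED6 carried via bile; overnight exposure to compound and PED6 before scoring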). Conditions: Zebrafish larvae PED6 lipid processing, fluorescence scoring; screened at 20 µM (by protocol). A digest of the protocol:
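Doses: 20 µM single dose. Test system: live zebrafish larvae aged 5-7 days, whole organism. Quantity: five larvae per well. Measured by: By-eye fluorescence microscopy. Reagent: ingested quenched lipid PED6 at 100 nM. Read-out: visual per-well fluorescence inhibition score. Times: overnight exposure of larvae to compound plus PED6.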

Experiment [8] can be described thus: inhibitors of Sendai virus-induced IRF3 signaling, primary screen, TLR/RLR signaling modifier project, cell-based, Sendai virus stimulus, luciferase, 10K MLSCN set (AID 602276).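 Further: firefly luciferase from ISG56 promoter only with Renilla not read in this screen; 0% = Sendai virus plus DMSO and 100% = medium plus DMSO without virus.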 Conditions: HEK293 RL24 IRF3 luciferase reporter, at 10 µM, stronger effect = higher value.
Experiment [9] can be described thus: inhibitors of poly I:C-induced TLR3 signaling, primary screen, cell-based, poly I:C stimulus, luciferase, 10K MLSCN set (AID 602277;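 active means inhibition of the reporter signal at or above 50%; inactive means inhibition below 50%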). Conditions: HEK293-TLR3 RL24 IRF3 luciferase reporter, at 10 µM, stronger effect = higher value. (Reporter assays use an easily measured gene product as a stand-in for the process of interest.)

Voltage-gated potassium channel subunit beta-2 (Rattus norvegicus), sequence (P62483 whole entry, looked up): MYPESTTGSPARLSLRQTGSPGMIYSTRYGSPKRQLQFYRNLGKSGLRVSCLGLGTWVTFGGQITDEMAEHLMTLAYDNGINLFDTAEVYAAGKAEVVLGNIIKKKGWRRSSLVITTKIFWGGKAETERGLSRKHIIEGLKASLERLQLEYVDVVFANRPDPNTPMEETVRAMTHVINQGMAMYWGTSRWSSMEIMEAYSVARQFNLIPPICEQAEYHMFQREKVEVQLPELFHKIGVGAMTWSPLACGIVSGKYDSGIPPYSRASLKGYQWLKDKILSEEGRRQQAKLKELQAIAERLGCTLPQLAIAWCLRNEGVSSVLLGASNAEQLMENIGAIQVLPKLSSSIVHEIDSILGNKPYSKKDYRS
Alpha-2C adrenergic receptor (Homo sapiens), sequence (P18825 whole entry, looked up): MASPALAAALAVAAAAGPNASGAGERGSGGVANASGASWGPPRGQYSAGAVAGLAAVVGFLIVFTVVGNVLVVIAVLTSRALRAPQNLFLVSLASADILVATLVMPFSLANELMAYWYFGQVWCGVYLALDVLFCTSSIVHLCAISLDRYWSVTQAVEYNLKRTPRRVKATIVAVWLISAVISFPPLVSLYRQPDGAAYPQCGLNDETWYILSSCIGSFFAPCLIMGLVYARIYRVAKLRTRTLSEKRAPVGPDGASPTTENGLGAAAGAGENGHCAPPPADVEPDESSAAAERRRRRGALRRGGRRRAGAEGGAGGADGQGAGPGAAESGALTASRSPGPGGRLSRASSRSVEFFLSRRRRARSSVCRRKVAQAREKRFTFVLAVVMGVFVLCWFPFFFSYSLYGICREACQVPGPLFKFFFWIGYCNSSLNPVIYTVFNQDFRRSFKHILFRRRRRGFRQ

With `O=C(NCCCN1CCCC1=O)c1cccnc1`, in experiment [1], the cell count amounted to 364. In addition, the inhibition is 2.5% (inactive) in experiment [1], 35.2% (inactive) in [3], -11.4% (inactive) in experiment [8] and -7.12% (inactive) in [9]. Also, the inhibition of aggregation in [2] was -3.8% (inactive). Also, the nuclei count in [2] came to 108%; in [3], 100%. The fluorescence slope in [4] was -0.432 (inactive). Besides, the NADPH fluorescence slope in experiment [5] was -4.3e-06 (inactive). Also, in [6], the slope was 0.00372 (inactive). Also, in experiment [7], the compound was called inactive.
Take `COC(=O)Cn1cnc2sc(C)c(S(=O)(=O)N3CCC(C)CC3)c2c1=O`: in experiment [1], the cell count stood at 543. The inhibition in [1] is -2.4% (inactive); in [3] it was -31.1% (inactive); in experiment [8] it was 6.12% (inactive); in [9], 8.67% (inactive). Besides, the inhibition of aggregation in experiment [2] is -10.1% (inactive). Besides, the nuclei count in experiment [2] was 106%; in [3], 101%. Besides, in experiment [4], the fluorescence slope is -0.473 (inactive). Besides, the NADPH fluorescence slope in experiment [5] is -2.3e-05 (inactive). The slope in experiment [6] was 0.00523 (inactive). Further, the result in [7] was inactive.
With `Cc1ccc(NC(=O)CSc2nnc(-c3ccc(S(=O)(=O)N4CCOCC4)cc3)n2C)cc1`, the cell count in experiment [1] worked out at 740. Also, the inhibition was -0.2% (inactive) in [1], 9.3% (inactive) in [3], 4.24% (inactive) in experiment [8] and 4.26% (inactive) in experiment [9]. The inhibition of aggregation in experiment [2] is 0.9% (inactive). The nuclei count came to 87% in experiment [2] and 111% in [3]. For the same compound, the fluorescence slope in experiment [4] was -0.384 (inactive). For the same compound, in experiment [5], the NADPH fluorescence slope was -7.3e-05 (inactive). Besides, in experiment [6], the slope was 0.00534 (inactive). Besides, the call in [7] was inactive.
Consider `CC(NC(=O)NC12CC3CC(CC(C3)C1)C2)C1CCCO1` (stereo not drawn), for which the cell count in [1] is 356. The inhibition in experiment [1] is 2.9% (inactive); in [3] it was 1.7% (inactive); in experiment [8] it was 15.3% (inactive); in [9], 8.29% (inactive). In experiment [2], the inhibition of aggregation was 0.8% (inactive). The nuclei count in [2] worked out at 80.4%; in [3], 87.1%. In addition, in experiment [4], the fluorescence slope was -0.439 (inactive). The NADPH fluorescence slope in [5] is -2.2e-05 (inactive). Further, the slope in experiment [6] was 0.00592 (inactive). Besides, the result in [7] was inactive.
Regarding `COc1cc(SC)ccc1C(=O)Nc1ccccc1C#N`, the cell count in [1] was 417. Besides, the inhibition in experiment [1] was 3.9% (inactive); in experiment [3] it was -147% (inactive); in [8], -42.4% (inactive); in [9] it was -61.5% (inactive). Moreover, the inhibition of aggregation in experiment [2] is -95.3% (inactive). Besides, the nuclei count in [2] was 2.1%; in [3] it was 111%. Besides, the fluorescence slope in [4] is -0.449 (inactive). Further, the NADPH fluorescence slope in experiment [5] was -1.3e-05 (inactive). Moreover, in experiment [6], the slope is 0.00527 (inactive). The result in experiment [7] was inactive.
Take `Cc1nnc(NC(=O)C2CCCO2)s1` (stereo not drawn): the cell count in experiment [1] is 345. The inhibition in experiment [1] was 5.2% (inactive); in experiment [3], -105% (inactive); in experiment [8] it was 6.24% (inactive); in experiment [9], 6.47% (inactive). Further, the inhibition of aggregation in experiment [2] was -9.5% (inactive). Also, the nuclei count in [2] was determined as 97.4%; in experiment [3], 104%. Further, in experiment [4], the fluorescence slope is -0.467 (inactive). For the same compound, in [5], the NADPH fluorescence slope was -4.2e-05 (inactive). For the same compound, the slope in experiment [6] was 0.00593 (inactive). Besides, the outcome in experiment [7] was “active; weak signal in gallbladder only”.
Turning to `COc1ccc(N2CCN(C(=O)CSc3ccccc3)CC2)cc1`, the cell count in experiment [1] was determined as 393. The inhibition in [1] is -11.8% (inactive); in experiment [3] it was -18.6% (inactive); in [8], -14.2% (inactive); in [9], -34.1% (inactive). Further, the inhibition of aggregation in experiment [2] is 1.5% (inactive). In addition, the nuclei count in experiment [2] was found to be 105%; in experiment [3], 108%. The fluorescence slope in experiment [4] is -0.401 (inactive). Moreover, in experiment [5], the NADPH fluorescence slope is -5.3e-05 (inactive). The slope in experiment [6] was 0.00515 (inactive). The compound was called inactive in experiment [7].
For `Cc1nc2ccc(F)cc2cc1C(=O)NCC1CCCO1` (stereo not drawn), in experiment [1], the cell count was found to be 421. Also, the inhibition in experiment [1] is -8.7% (inactive); in experiment [3], -34.7% (inactive); in experiment [8], 17.3% (inactive); in experiment [9], 27.4% (inactive). Moreover, the inhibition of aggregation in experiment [2] is 7.6% (inactive). The nuclei count in experiment [2] was determined as 96.4%; in experiment [3] it was 115%. Further, the fluorescence slope in experiment [4] was -0.432 (inactive). The NADPH fluorescence slope in [5] is -4.9e-05 (inactive). Also, the slope in [6] is 0.00492 (inactive). Moreover, the outcome in [7] was inactive.
For `Cn1c(=O)c2c(nc(NCCCO)n2Cc2cccc(Br)c2)n(C)c1=O`, the cell count in experiment [1] was determined as 705. In addition, the inhibition in experiment [1] is -1.8% (inactive); in experiment [3], 25.3% (inactive); in experiment [8] it was 14.9% (inactive); in [9] it was 14.1% (inactive). The inhibition of aggregation in experiment [2] is 1.7% (inactive). For the same compound, the nuclei count stood at 108% in experiment [2] and 92.8% in [3]. The fluorescence slope in [4] was -0.349 (inactive). Further, in experiment [5], the NADPH fluorescence slope is -4.6e-05 (inactive). The slope in experiment [6] was 0.00493 (inactive). Also, the compound was called inactive in experiment [7].
`COc1ccc(NC(=O)CSc2ccccn2)cc1OC`: the cell count in [1] amounted to 554. The inhibition in experiment [1] was -42.2% (inactive); in experiment [3] it was 10.4% (inactive); in experiment [8] it was -19.5% (inactive); in experiment [9], -27.7% (inactive). Further, the inhibition of aggregation in experiment [2] was 5.1% (inactive). The results for the nuclei count in [2] and in [3] were 107% and 88.2%, respectively. Also, in [4], the fluorescence slope is -0.384 (inactive). In addition, the NADPH fluorescence slope in experiment [5] is -1.5e-05 (inactive). In addition, the slope in [6] was 0.00501 (inactive). Besides, in experiment [7], the call was inactive.
Consider `CCOC(=O)c1ccc(NC(=O)N2CCN(Cc3cccc(F)c3)CC2)cc1`, for which the cell count in experiment [1] came out at 688. For the same compound, the inhibition in experiment [1] is -1.4% (inactive); in experiment [3], -126% (inactive); in experiment [8], 5.73% (inactive); in experiment [9], 7.2% (inactive). In addition, the inhibition of aggregation in [2] is -19% (inactive). Moreover, the results for the nuclei count in [2] and in [3] were 97.2% and 109%, respectively. The fluorescence slope in experiment [4] is -0.424 (inactive). The NADPH fluorescence slope in experiment [5] is -5e-05 (inactive). In experiment [6], the slope was 0.00506 (inactive). Further, the call in [7] was inactive.
Consider `COc1ccc(Cl)cc1NC(=O)CSc1nncn1-c1cccnc1`, for which, in experiment [1], the cell count stood at 391. In addition, the inhibition in experiment [1] is -10.2% (inactive); in experiment [3], 60.5% (active); in [8], 15.1% (inactive); in experiment [9] it was 22.7% (inactive). The inhibition of aggregation in experiment [2] is 25.6% (inactive). In addition, the nuclei count in experiment [2] was 58.8%; in [3], 93.1%. The fluorescence slope in experiment [4] is -0.296 (inactive). The NADPH fluorescence slope in [5] is 1.5e-05 (inactive). Besides, the slope in [6] is 0.00524 (inactive). Also, the compound was called inactive in experiment [7].
Regarding `COc1cccc(NC(=O)N(CCCN2CCOCC2)C(C)c2cc3cccc(OC)c3o2)c1` (stereo not drawn), in experiment [1], the cell count was determined as 863. Further, the inhibition in experiment [1] was 5% (inactive); in [3], -93.2% (inactive); in [8], 16.5% (inactive); in experiment [9] it was 34.8% (inactive). The inhibition of aggregation in experiment [2] was -3.4% (inactive). Moreover, the nuclei count was 106% in experiment [2] and 132% in [3]. The fluorescence slope in experiment [4] was -0.433 (inactive). Moreover, the NADPH fluorescence slope in experiment [5] is -6.3e-05 (inactive). Besides, in [6], the slope was 0.00436 (inactive). Moreover, the compound was called inactive in experiment [7].
In the case of `CCOC(=O)n1c(=O)oc2cc(S(=O)(=O)N3CCCCC3)ccc21`, the cell count in [1] was determined as 419. The inhibition is 14.8% (inactive) in experiment [1], 35.2% (inactive) in experiment [3], 8.09% (inactive) in experiment [8] and 16.3% (inactive) in [9]. Besides, the inhibition of aggregation in [2] is -1% (inactive). For the same compound, the figures for the nuclei count in [2] and in experiment [3] were 103% and 81.5%, respectively. The fluorescence slope in experiment [4] was -0.294 (inactive). The NADPH fluorescence slope in experiment [5] was -1.1e-05 (inactive). Besides, the slope in [6] was 0.00583 (inactive). Besides, the call in experiment [7] was inactive.

Usually inhibition stands for the relative decrease from the control value, in per cent.
